{"data": "Measurements from different studies", "note": "Protocols differ between the studies behind these lines."}
{"Compound": "CC(C)Oc1ccc(S(=O)(=O)c2ccc(Oc3cc(OCC(N)=O)c(C(=O)C(Cl)Cl)cc3[N+](=O)[O-])cc2)cc1", "cell line": "NCI-H1299", "observed": "cell growth or viability", "method": "MTT", "time": "72 h", "IC50 [µM]": 0.31}
{"Compound": "COc1cc2c3c(n(CCCn4ccnc4)c(=O)c2cc1OC)-c1nc2c(cc1C3=O)OCO2", "cell line": "HL-60", "observed": "cell growth or viability", "method": "MTS", "time": "72 h", "IC50 [µM]": "> 2"}
{"Compound": "CC(C)c1ccccc1[C@@H]1CCCN1C1CC2(CCN(c3ccc(C(=O)NS(=O)(=O)c4ccc(NC[C@H]5CC[C@](C)(O)CC5)c([N+](=O)[O-])c4)c(Oc4cnc5[nH]ccc5c4)c3)CC2)C1", "cell line": "Maver1", "observed": "cell growth or viability", "method": "ATP luminescence", "time": "48 h", "IC50 [µM]": 0.00096}
{"Compound": "COc1ccc(NC(=O)C2=C(C)NC(C)=C(C(=O)Nc3ccc(OC)cc3OC)C2c2ccccc2)c(OC)c1", "cell line": "Vero", "observed": "cell growth or viability", "method": "MTT", "IC50 [µM]": 86.5}
{"Compound": "COc1cc2c3c(n(CCCNCCO)c(=O)c2cc1OC)-c1nc2c(cc1C3=O)OCO2", "cell line": "HL-60", "observed": "cell growth or viability", "method": "MTS", "time": "72 h", "IC50 [µM]": 0.29}
{"Compound": "COc1cc(NC(=O)C2=C(C)NC(C)=C(C(=O)Nc3cc(OC)c(Cl)cc3OC)C2c2ccc(O)cc2)c(OC)cc1Cl", "cell line": "Vero", "observed": "cell growth or viability", "method": "MTT", "IC50 [µM]": 51.8}
{"Compound": "CC1(C)CCC(CN2CCN(c3ccc(C(=O)NS(=O)(=O)c4ccc(NCC5CCOCC5)c([N+](=O)[O-])c4)c(Oc4cnc5[nH]ccc5c4)c3)CC2)=C(c2ccc(Cl)cc2)C1", "cell line": "HL-60", "observed": "cell growth or viability", "method": "ATP luminescence", "time": "48 h", "IC50 [µM]": 3.04}
{"Compound": "C#CCOc1ccc(/C=C/c2cc(OC)cc(OC)c2-c2cnnn2C(=O)NCCc2ccccc2)cc1", "cell line": "RAW264.7", "observed": "NO release", "mode": "inhibitor", "method": "Griess", "time": "24 h", "setting": "LPS-stimulated", "IC50 [µM]": 11.7}
{"Compound": "COc1cc(NC(=O)c2ccccn2)ccc1S(N)(=O)=O", "cell line": "RAW264.7", "observed": "cell growth or viability", "method": "MTT", "time": "48 h", "IC50 [µM]": "> 100"}
{"Compound": "C#CCOc1ccc(/C=C/c2cc(OC)cc(OC)c2-c2cnnn2C(=O)NCC)cc1", "cell line": "RAW264.7", "observed": "NO release", "mode": "inhibitor", "method": "Griess", "time": "24 h", "setting": "LPS-stimulated", "IC50 [µM]": 10.6}
{"Compound": "COc1cc2c(NC3CCN(CCCC(=O)NCCCCCCCCCCCC(=O)N[C@H](C(=O)N4C[C@H](O)C[C@H]4C(=O)NCc4ccc(-c5scnc5C)cc4)C(C)(C)C)CC3)nc(N3CCC(F)(F)CC3)nc2cc1OCCCN1CCCC1", "cell line": "22Rv1", "observed": "cell growth or viability", "method": "CCK-8", "time": "7 days", "IC50 [µM]": 4.1}
{"Compound": "CCNCCCn1c2c(c3cc(OC)c(OC)cc3c1=O)C(=O)c1cc3c(nc1-2)OCO3", "cell line": "HL-60", "observed": "cell growth or viability", "method": "MTS", "time": "72 h", "IC50 [µM]": 0.27}
{"Compound": "CCCOc1ccc(/C=C/c2cc(OC)cc(OC)c2-c2cnnn2C(=O)NCCc2ccccc2)cc1", "cell line": "RAW264.7", "observed": "NO release", "mode": "inhibitor", "method": "Griess", "time": "24 h", "setting": "LPS-stimulated", "IC50 [µM]": 10.6}
{"Compound": "COc1cc(NC(=O)c2cccc(I)c2)ccc1S(N)(=O)=O", "cell line": "RAW264.7", "observed": "cell growth or viability", "method": "MTT", "time": "48 h", "IC50 [µM]": "> 100"}
{"Compound": "C#CCOc1ccc(/C=C/c2cc(OC)cc(OC)c2-c2cnnn2C(=O)NCCC)cc1", "cell line": "RAW264.7", "observed": "NO release", "mode": "inhibitor", "method": "Griess", "time": "24 h", "setting": "LPS-stimulated", "IC50 [µM]": 0.7}
{"Compound": "COc1cc(NC(=O)c2ccccc2[N+](=O)[O-])ccc1S(N)(=O)=O", "cell line": "RAW264.7", "observed": "cell growth or viability", "method": "MTT", "time": "48 h", "IC50 [µM]": "> 100"}
{"Compound": "C=C(F)C(=O)N1CCN(c2nc(OC[C@@H]3CCCN3C)nc3c2CCN(c2cccc4cccc(Cl)c24)C3)C[C@@H]1CC#N", "cell line": "OV56", "observed": "cell growth or viability", "method": "ATP luminescence", "setting": "3D culture", "IC50 [µM]": "> 1"}
